The ED50 is the midpoint of the dose-response relation. One may read the TD50 as the 50% point of the dose-response relation for the toxic effect studied.

The record followed here is ChEMBL document CHEMBL1125155, “Preparation and anticonvulsant activity of a series of functionalized alpha-aromatic and alpha-heteroaromatic amino acids” (J Med Chem, 1990).

For series [1], the system named is Mus musculus. The series is described as follows: Concentration required to inhibit seizures was determined in MES test after (ip) administration in mice. It counts as functional. Put shortly: (§1)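 Male CF-1 mice; compounds dissolved in 30% polyethylene glycol 400, given ip. Screening at 30, 100, 300 mg/kg, four mice per dose, tested at 0.5, 1 and 4 h for protection against maximal electroshock seizures.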

Series [2] in a line: Neurological toxicity was determined using horizontal screen test in mice after intraperitoneal administration. The following applies: mouse, in vivo, ip. It counts as organism-based. Put shortly:
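Male CF-1 mice, ip dosing in 30% PEG 400. Previously trained mice placed on a 13 × 13 cm no. 4 mesh wire screen on a vertical rod. Rod rotated 180°; failure to return to top within 1 min counted as impairment.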

Series [3] has as its system Mus musculus. Kind of series: Concentration required to inhibit seizures was determined in MES test after (ip) administration in mice; Range is >25 to <100. The class given is functional. Put shortly:
as §1

A short description of series [4]: Neurological toxicity was determined using horizontal screen test in mice after intraperitoneal administration; Range is >100 to <300. The class given is organism-based. The conditions noted are these: mouse, in vivo, ip.
For series [5], the system named is Mus musculus. Kind of series: Concentration required to inhibit seizures was determined in MES test after (ip) administration in mice; Range is >100 to <300. The class given is functional.
Series [6] in a line: Protective index (TD50/ED50) was determined. The class given is functional. Put shortly: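 Ratio of horizontal-screen TD50 to MES ED50, both ip in male CF-1 mice given in 30% PEG 400. Both values taken at time of peak anticonvulsant activity, each from a dose-response curve (10–12 or 12 mice per dose).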

For `CC(=O)N[C@@H](C)C(=O)NCc1ccccc1`, the ED50 in series [1] is 548 mg/kg. This compound also came in with a TD50 in series [2] of 841 mg/kg. For `CC(=O)NC(C(=O)NCc1ccccc1)c1cccn1C` (configuration not stated), the 50% effective dose (ED50) in series [1] is around 300 mg/kg.

For `CC(=O)NC(C(=O)NCc1ccccc1)c1cc(C)ccc1O` (configuration not stated), the ED50 in series [1] is above 300 mg/kg.

In series [1], `CC(=O)NC(C(=O)NCc1ccccc1)c1ccco1` (configuration not stated) came in with an ED50 of 10.3 mg/kg. The same compound yielded a TD50 in series [2] of around 40 mg/kg. `CC(=O)NC(C(=O)NCc1c(F)cccc1F)c1ccco1` (configuration not stated) registered a 50% effective dose (ED50) in series [3] above 25 mg/kg. Regarding `CC(=O)NC(C(=O)NCc1ccccc1)c1cc2ccccc2o1` (configuration not stated), the TD50 in series [4] is above 100 mg/kg. Also, the ED50 in series [5] was above 100 mg/kg. Turning to `CC(=O)NC(C(=O)NCc1ccccc1)c1ccc(C)o1` (configuration not stated), the TD50 in series [2] came to 75.4 mg/kg. With `CC(=O)NC(C(=O)NCc1ccccc1)c1ccsc1` (configuration not stated), the TD50 in series [2] is above 100 mg/kg.

Compound `CC(=O)N[C@H](C(=O)NCc1ccccc1)c1ccco1` showed an ED50 in series [1] above 25 mg/kg. Also, in series [2], the TD50 is above 200 mg/kg. `CC(=O)NC(C(=O)NCc1ccccc1)c1ccc2ccccc2c1` (configuration not stated): the 50% effective dose (ED50) in series [1] was above 300 mg/kg. In series [2], this compound had a TD50 above 300 mg/kg. In series [2], `CC(=O)NC(C(=O)NCc1ccccc1)c1ccc[nH]1` (configuration not stated) came in with a TD50 above 30 mg/kg.

As to `COc1ccc(C(NC(C)=O)C(=O)NCc2ccccc2)cc1` (configuration not stated), the ED50 in series [1] was above 300 mg/kg.

On to `CC(=O)NC(C(=O)NCc1ccc(F)cc1)c1ccco1` (configuration not stated), for which the TD50 in series [2] amounted to 144 mg/kg.

On to `CC(=O)N[C@@H](C(=O)NCc1ccccc1)c1ccccc1`, for which it took a dose of 26.4 mg/kg to reach the 50% effect level in series [1] (ED50). Besides, in series [2], the TD50 was above 80 mg/kg. Turning to `CCC1(c2ccccc2)C(=O)NC(=O)NC1=O` [PHENOBARBITAL], the ED50 in series [1] was found to be 21.8 mg/kg. For `CC(=O)NC(C(=O)NCc1cccc(F)c1)c1ccco1` (configuration not stated), in series [2], the TD50 is 136 mg/kg.

Turning to `CC(=O)N[C@H](C(=O)NCc1ccccc1)c1ccccc1`, in series [1], the median effective dose (ED50) was above 300 mg/kg. Besides, the TD50 in series [2] is above 100 mg/kg. In series [1], `CC(=O)NC(C(=O)NCc1ccccc1)c1ccc(O)cc1` (configuration not stated) yielded a median effective dose (ED50) above 300 mg/kg.

Regarding `CC(=O)N[C@H](C)C(=O)NCc1ccccc1`, the 50% effective dose (ED50) in series [1] stood at 54.8 mg/kg. Further, in series [2], the TD50 was 214 mg/kg. For `CC(=O)N[C@@H](C(=O)NCc1ccccc1)c1ccco1`, it took a dose of 3.3 mg/kg to reach the 50% effect level in series [1] (ED50). For the same compound, the Ratio in series [6] was 7.2. Moreover, in series [2], the TD50 came to 23.8 mg/kg.

`CC(=O)NC(C(=O)NCc1ccccc1)c1cc2ccccc2s1` (configuration not stated) came in with a TD50 in series [4] above 100 mg/kg. The compound also returned a median effective dose (ED50) in series [5] above 100 mg/kg. Consider `CC(=O)NC(C(=O)NCc1ccccc1)c1ccccc1` (configuration not stated), for which, in series [1], the median effective dose (ED50) was 32.1 mg/kg. This compound came in with a TD50 in series [2] above 40 mg/kg. Compound `CC(=O)NC(C(=O)NCc1ccccc1)c1c[nH]c2ccccc12` (configuration not stated) gave an ED50 in series [1] above 300 mg/kg. For the same compound, the TD50 in series [2] is below 300 mg/kg. With `CC(=O)NC(C(=O)NCc1ccccc1)c1cccs1` (configuration not stated), the TD50 in series [2] is above 30 mg/kg.
